# Test results as given in publication PMC2778733 (Journal of the American Chemical Society, 2008).
# Like-named read-outs stand apart in the source and are kept apart here.
# Experiments:
# Siderocalin (Scn) [1] = target: T1, Siderocalin (Scn) (Homo sapiens, UniProt P80188); conditions: cited from earlier work
# [2] = [L] = 10 μmol L^−1, [Fe^III] = 1 μmol L^−1; cited from earlier work
# Siderocalin (Scn) [3] = target: T1, Siderocalin (Scn); experiment: Fluorescence quenching binding assay of Scn; conditions: for Kd: 100 nM Scn, TBS pH 7.4, 5% DMSO
# In short: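 Recombinant Scn, 100 nM in TBS pH 7.4 with 32 μg/mL ubiquitin and 5% DMSO, was titrated with 2–10 equivalents of substrate. Tryptophan quenching was read at excitation 281 nm and emission 340 nm, corrected for dilution. Metal complexes were formed in situ from a DMSO ligand stock plus 1 eq. metal salt, equilibrated 1 h, and used as a 6 μM working solution. Apo ligands were prepared without metal. Kd came from a one-site nonlinear least-squares fit.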
# T1 sequence (P80188 21-198): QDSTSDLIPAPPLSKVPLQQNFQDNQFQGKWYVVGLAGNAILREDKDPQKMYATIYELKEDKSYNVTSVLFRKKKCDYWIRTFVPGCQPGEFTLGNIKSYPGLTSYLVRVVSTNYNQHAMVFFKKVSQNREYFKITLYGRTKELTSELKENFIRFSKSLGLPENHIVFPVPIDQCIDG
smiles,measurement,setting,value
CC(=O)N(O)CCCC[C@H](NC(=O)CC(O)(CC(=O)N[C@@H](CCCCN(O)C(C)=O)C(=O)O)C(=O)O)C(=O)O [aerobactin],Binding by Scn in words,Siderocalin (Scn) [1]; natural siderophores,not bound
O=C1CCC(=O)N(O)CCC(O)CNC(=O)CCC(=O)N(O)CCC(O)CN1 (centres unmarked) [alcaligin],Binding by Scn in words,Siderocalin (Scn) [1]; natural siderophores,not bound
C[C@H]1OC(=O)[C@@H](NC(=O)CNC(=O)c2cccc(O)c2O)[C@@H](C)OC(=O)[C@@H](NC(=O)CNC(=O)c2cccc(O)c2O)[C@@H](C)OC(=O)[C@H]1NC(=O)CNC(=O)c1cccc(O)c1O [bacillibactin],Binding by Scn in words,Siderocalin (Scn) [1]; apo siderophore,bound with high affinity
same,Binding by Scn in words,Siderocalin (Scn) [1]; natural siderophores,sequestered
CC(=O)N(O)CCCCCNC(=O)CCC(=O)N(O)CCCCCNC(=O)CCC(=O)N(O)CCCCCN [desferrioxamine B],pM value (pM = -log[Fe^III]),[2],26.6
O=C(N[C@H]1COC(=O)[C@@H](NC(=O)c2cccc(O)c2O)COC(=O)[C@@H](NC(=O)c2cccc(O)c2O)COC1=O)c1cccc(O)c1O [enterobactin],Binding by Scn in words,Siderocalin (Scn) [1]; apo siderophore,bound with high affinity
same,Binding by Scn in words,Siderocalin (Scn) [1]; natural siderophores,sequestered
same,pM value (pM = -log[Fe^III]),[2],35.3
O=C(CC(O)(CC(=O)NCCCCNCCCNC(=O)c1ccc(O)c(O)c1)C(=O)O)NCCCCNCCCNC(=O)c1ccc(O)c(O)c1 [petrobactin],Binding by Scn in words,Siderocalin (Scn) [1],not bound
O=C(N[C@H]1COC(=O)[C@@H](NC(=O)c2cc([C@@H]3O[C@H](CO)[C@@H](O)[C@H](O)[C@H]3O)cc(O)c2O)COC(=O)[C@@H](NC(=O)c2cc([C@@H]3O[C@H](CO)[C@@H](O)[C@H](O)[C@H]3O)cc(O)c2O)COC1=O)c1cccc(O)c1O [salmochelin-S4],Binding by Scn in words,Siderocalin (Scn) [1]; natural siderophores,not bound
"O=C(NCCN(CCNC(=O)c1cccc(=O)n1O)CCNC(=O)c1cccc(=O)n1O)c1cccc(=O)n1O [tren(1,2-HOPO)3]",Kd,Siderocalin (Scn) [3]; Fe^III complex,> 600 nM
same,Kd,Siderocalin (Scn) [3]; V^IV complex,300 ± 30 nM
same,Scn affinity in words,"Siderocalin (Scn) [3]; apo ligand, pH 7.4",micromolar affinity range
same,Kd,Siderocalin (Scn) [3]; no metal (apo ligand),250 ± 30 nM
"Cn1ccc(C(=O)NCCN(CCNC(=O)c2ccn(C)c(=O)c2O)CCNC(=O)c2ccn(C)c(=O)c2O)c(O)c1=O [tren(Me-3,2-HOPO)3]",Kd,Siderocalin (Scn) [3]; Fe^III complex,> 600 nM
"O=C(NCCN(CCNC(=O)c1cccc(O)c1O)CCNC(=O)c1cccc(=O)n1O)c1cccc(O)c1O [trenCAM2(1,2-HOPO), tren(CAM)2(1,2-HOPO)]",Kd,Siderocalin (Scn) [3]; Fe^III complex,0.8 ± 0.3 nM
same,Kd,Siderocalin (Scn) [3]; V^IV complex,40 ± 9 nM
same,Kd,Siderocalin (Scn) [3]; no metal (apo ligand),1.4 ± 0.3 nM
"Cn1ccc(C(=O)NCCN(CCNC(=O)c2cccc(O)c2O)CCNC(=O)c2cccc(O)c2O)c(O)c1=O [trenCAM2(Me-3,2-HOPO), tren(CAM)2(Me-3,2-HOPO)]",Kd,Siderocalin (Scn) [3]; Fe^III complex,120 ± 10 nM
"O=C(NCCN(CCNC(=O)c1cccc(O)c1O)CCNC(=O)c1cccc(O)c1O)c1cccc(O)c1O [trenCAM3, tren(CAM)3]",Kd,Siderocalin (Scn) [3]; V^IV complex,1.3 ± 0.3 nM
same,Kd,Siderocalin (Scn) [3]; no metal (apo ligand),1.2 ± 0.2 nM
same,Kd,Siderocalin (Scn) [1]; Fe^III complex,0.3 ± 0.1 nM
"O=C(NCCN(CCNC(=O)c1cccc(=O)n1O)CCNC(=O)c1cccc(=O)n1O)c1cccc(O)c1O [trenCAM(1,2-HOPO)2, tren(CAM)(1,2-HOPO)2]",Kd,Siderocalin (Scn) [3]; Fe^III complex,43 ± 2 nM
same,Kd,Siderocalin (Scn) [3]; V^IV complex,220 ± 70 nM
same,Kd,Siderocalin (Scn) [3]; no metal (apo ligand),140 ± 10 nM
"Cn1ccc(C(=O)NCCN(CCNC(=O)c2cccc(O)c2O)CCNC(=O)c2ccn(C)c(=O)c2O)c(O)c1=O [trenCAM(Me-3,2-HOPO)2, tren(CAM)(Me-3,2-HOPO)2]",Kd,Siderocalin (Scn) [3]; Fe^III complex,150 ± 20 nM
